# Assay results taken from ChEMBL document CHEMBL1148136, “Induction of quinone reductase by withanolides” (J Nat Prod, 2002).
# pIC50: −log10 of the molar value.
# How the values were obtained:
# [1] = Growth inhibition of mouse Hepa-1c1c7 cells by crystal violet staining; format: cell-based; conditions: for pIC50: Mus musculus, Hepa-1c1c7; for Activity: mouse, hepa-1c1c7
# Summary of the method: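 Hepa 1c1c7 cells seeded at 4000 cells/mL and grown 24 h at 37 °C, then medium changed. Compounds added in 10% DMSO, serially diluted over 0.15-20 µg/mL, and exposed 48 h. Viability read by crystal violet staining at 595 nm. IC50 taken as the half-maximal inhibitory concentration of cell viability.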
# [2] = Chemoprevention index, ratio of IC50 for mouse Hepa-1c1c7 cells to drug level required to double specific quinone reductase activity in mouse Hepa-1c1c7 cells; format: functional
# Summary of the method: (§1)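 Hepa 1c1c7 cells seeded at 4000 cells/mL, grown 24 h at 37 °C under CO2, then medium changed. Compounds added in 10% DMSO, serially diluted over 0.15-20 µg/mL, and incubated a further 48 h. QR measured as NADPH-dependent, menadiol-mediated MTT reduction to formazan. Protein by crystal violet at 595 nm in duplicate plates. Specific activity expressed relative to solvent control. CD = concentration giving 2-fold activity, CQ = 4-fold. CI = IC50/CD or IC50/CQ.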
# [3] = Chemoprevention index, ratio of IC50 for mouse Hepa-1c1c7 cells to drug level required to induce 4-fold increase in quinone reductase activity in mouse Hepa-1c1c7 cells; format: functional; summary of the method: as §1
Compound,pIC50 [1],Ratio [2],Ratio [3],Activity [1]
CC1=C(CO)C(=O)O[C@@H]([C@@H](C)[C@H]2CC[C@H]3[C@@H]4C[C@H]5O[C@]56CC=CC(=O)[C@]6(C)[C@H]4CC[C@]23C)C1 [JABOROSALACTONE A],5.74,6.3,2.7,–
CC1=C(C)C(=O)O[C@@H]([C@](C)(O)[C@H]2CC[C@H]3[C@@H]4C[C@H]5O[C@]56[C@@H](O)C=CC(=O)[C@]6(C)[C@H]4CC[C@]23CO)C1,5.71,7.2,3.5,–
C[S+]([O-])CCCCN=C=S (stereo unspecified) [SULFORAPHANE],–,23.9,1.1,–
CC1=C(CO)C(=O)O[C@@H]([C@@H](C)[C@H]2CC[C@H]3[C@@H]4C[C@@H](O)C5=CC=CC(=O)[C@]5(C)[C@H]4CC[C@]23C)C1 [JABOROSALACTONE B],4.41,11.1,26.9,–
CO[C@H]1O[C@@](C)([C@H]2CC(C)=C(C)C(=O)O2)[C@H]2CC[C@H]3[C@@H]4CC=C5[C@@H](O)C=CC(=O)[C@]5(C)[C@H]4CC[C@]123 [WITHAPHYSALIN I],5.28,5.1,–,–
CC(=O)O[C@H]1C=CC(=O)[C@]2(C)[C@H]3CC[C@]45C(=O)O[C@@](C)([C@H]6C[C@H](C)[C@@H](C)C(=O)O6)[C@H]4CC[C@H]5[C@@H]3C[C@H]3O[C@]132,6.38,>1.5,>1.5,–
CC(=O)O[C@H]1C=CC(=O)[C@]2(C)[C@H]3CC[C@]45C(=O)O[C@@](C)([C@H]6CC(C)=C(C)C(=O)O6)[C@H]4CC[C@H]5[C@@H]3C[C@H]3O[C@]132,6.24,>2,>2,–
CC(=O)O[C@H]1C=CC(=O)[C@]2(C)[C@H]3CC[C@]45C(O)O[C@@](C)([C@H]6C[C@H](C)[C@@H](C)C(=O)O6)[C@H]4CC[C@H]5[C@@H]3C[C@H]3O[C@]132 (stereo partly specified),6.41,>1.4,>1.4,–
CC1=C(C)C(=O)O[C@@H](/C(C)=C2\[C@@H](O)C[C@H]3[C@@H]4[C@@H]5O[C@@H]5[C@@]5(O)CC=CC(=O)[C@]5(C)[C@H]4CC[C@]23C)C1 [EXODECONOLIDE A],< 4.37,>2.7,–,–
CC(=O)O[C@H]1C=CC(=O)[C@@]2(C)C1=C[C@H](OC(C)=O)[C@@H]1[C@@H]2CC[C@]2(C)[C@@H]([C@@](C)(O)[C@H]3CC(C)=C(C)C(=O)O3)CC[C@@H]12,6.09,>3,–,–
CC1=C(C)[C@H]([C@H]2O[C@@]3(O)C[C@H]4[C@@H](C[C@H]5O[C@]56CC=CC(=O)[C@]46C)[C@@H]4CC[C@@](O)([C@@H]2C)[C@]43C)OC1=O [TRECHONOLIDE A],5.11,28.7,6.1,–
CC1=C(C)C(=O)O[C@@H]([C@@H](C)[C@H]2[C@@H](O)C[C@H]3[C@@H]4C[C@H]5O[C@]56[C@@H](O)C=CC(=O)[C@]6(C)[C@H]4CC[C@]23C)C1,6.18,>2.1,1.3,–
CC1=C(C)C(=O)O[C@@H]([C@](C)(O)[C@H]2CC[C@H]3[C@@H]4[C@@H](O)C=C5[C@@H](O)C=CC(=O)[C@]5(C)[C@H]4CC[C@]23C)C1,5.78,3.5,0.62,–
CO[C@H]1O[C@@](C)([C@H]2CC(C)=C(C)C(=O)O2)[C@H]2CC[C@H]3[C@@H]4CC=C5C(=O)C=CC(=O)[C@]5(C)[C@H]4CC[C@]123 [WITHAPHYSALIN L],6.19,–,–,–
CC1=C(CO)C(=O)O[C@@H]([C@@H](C)[C@H]2CC[C@H]3[C@@H]4C[C@@H](O)[C@@]5(O)CC=CC(=O)[C@]5(C)[C@H]4CC[C@]23C)C1 [JABOROSALACTONE D],< 4.37,>1.7,–,–
CC1=C(C)C(=O)O[C@@H]([C@@H](C)[C@H]2CC[C@H]3[C@@H]4[C@@H]5O[C@@H]5[C@@]5(O)CC=CC(=O)[C@]5(C)[C@H]4C[C@H](O)[C@]23C)C1 [WITHAFEROXOLIDE],< 4.37,>2.9,–,–
CC1=C(C)C(=O)O[C@@H]([C@@H]2CO[C@@]3(O)C[C@H]4[C@@H](C[C@@H](O)[C@@]5(O)CC=CC(=O)[C@]45C)[C@@H]4CC[C@]2(O)[C@]43C)C1 [JABOROSALACTONE S],< 4.40,–,–,–
CC(=O)C1=CC[C@H]2[C@@H]3[C@@H]4O[C@@H]4[C@@]4(O)CC=CC(=O)[C@]4(C)[C@H]3CC[C@]12C,< 4.23,>1.7,–,–

Compound,pIC50 [1],Ratio [2],Ratio [3],Activity [1]
CO[C@@H]1O[C@@](C)([C@H]2CC(C)=C(C)C(=O)O2)[C@H]2CC[C@H]3[C@@H]4CC=C5[C@@H](O)C=CC(=O)[C@]5(C)[C@H]4CC[C@]123 [WITHAPHYSALIN H],5.28,10,–,–
CC(=O)O[C@@H]1O[C@@](C)([C@H]2CC(C)=C(C)C(=O)O2)[C@H]2CC[C@H]3[C@@H]4CC=C5[C@@H](OC(C)=O)C=CC(=O)[C@]5(C)[C@H]4CC[C@]123,5.29,–,–,–
CC1=C(C)C(=O)O[C@@H]([C@@H](C)[C@@]2(O)CC[C@H]3[C@@H]4[C@@H]5O[C@@H]5[C@@]5(O)CC=CC(=O)[C@]5(C)[C@H]4CC[C@@]32C)C1 [WITHANONE],–,–,–,Not Active
CC1=C(C)C(=O)O[C@@H]([C@](C)(O)[C@H]2CC[C@H]3[C@@H]4[C@@H](O)[C@H]5O[C@]56[C@@H](O)C=CC(=O)[C@]6(C)[C@H]4CC[C@]23C)C1,5.90,2.5,–,–
CC1=C(C)C(=O)O[C@@H]([C@](C)(O)[C@H]2CC[C@H]3[C@@H]4[C@@H]5O[C@@H]5[C@@]5(O)CC=CC(=O)[C@]5(C)[C@H]4CC[C@]23C)C1 [WITHANOLIDE A],< 4.37,–,–,–
CC1=C(C)[C@]2(OC1=O)[C@H](O)[C@@H](C)[C@]1(O)CC[C@H]3[C@@H]4C[C@@H](O)[C@@]5(Cl)CC=CC(=O)[C@]5(C)[C@H]4C[C@@]2(O)[C@@]31C [JABOROSALACTONE 10],< 4.42,>5.2,–,–
CC1=C(C)C(=O)O[C@@H](/C(C)=C2\[C@H](O)C[C@H]3[C@@H]4[C@@H]5O[C@@H]5[C@@]5(O)CC=CC(=O)[C@]5(C)[C@H]4CC[C@]23C)C1 [EXODECONOLIDE B],< 4.37,>2.6,–,–
C[C@@H](c1ccc2c(c1)CC[C@H]1[C@H]2C[C@@H]2O[C@@]23CC=CC(=O)[C@]13C)[C@@H]1C[C@@H]2O[C@@H]2[C@H](O)O1 [SALPICHROLIDE A],< 4.37,>4,–,–
CO[C@@H]1O[C@@](C)([C@H]2CC(C)=C(C)C(=O)O2)[C@H]2CC[C@H]3[C@@H]4CC=C5C(=O)C=CC(=O)[C@]5(C)[C@H]4CC[C@]123 [WITHAPHYSALIN K],5.14,–,–,–
CC1=C(C)C(=O)O[C@@H]([C@@H](C)[C@@]2(O)CC[C@H]3[C@@H]4C[C@H]5O[C@]56CCCC(=O)[C@]6(CO)[C@H]4CC[C@@]32C)C1 [JABOROSALACTONE O],< 4.37,>27.8,–,–
CC1=C(C)C(=O)O[C@@H]([C@]2(C)OC(O)[C@]34CC[C@H]5[C@@H](CC=C6[C@@H](O)C=CC(=O)[C@@]65C)[C@@H]3CC[C@H]24)C1 (stereo partly specified) [WITHAPHYSALIN G],5.01,19.3,–,–
CC1=C(C)C(=O)O[C@@H]([C@]2(C)OC(=O)[C@]34CC[C@H]5[C@@H](CC=C6[C@@H](O)C=CC(=O)[C@@]65C)[C@@H]3CC[C@H]24)C1 [WITHAPHYSALIN J],4.96,28.1,–,–
C[C@@H](c1cc(O)c2c(c1)CC[C@H]1[C@H]2C[C@@H]2O[C@@]23CC=CC(=O)[C@]13C)[C@@H]1C[C@@H]2O[C@@H]2[C@H](O)O1 [SALPICHROLIDE G],< 4.37,>3.7,–,–
CC(=O)O[C@@H]1[C@H]2[C@@H]3CC[C@H]([C@@](C)(O)[C@H]4CC(C)=C(C)C(=O)O4)[C@@]3(C)CC[C@@H]2[C@@]2(C)C(=O)C=C[C@H](OC(C)=O)[C@]23O[C@H]13,6.48,1.3,–,–
CC1=C(C)C(=O)O[C@@H]([C@@H](C)[C@@]2(O)CC[C@H]3[C@@H]4C[C@H]5O[C@]56CC=CC(=O)[C@]6(CO)[C@H]4CC[C@@]32C)C1 [JABOROSALACTONE L],–,–,–,Not Active
CC1=C(C)C(=O)O[C@@H]([C@]2(C)OC(O)[C@]34CC[C@H]5[C@@H](C[C@H]6O[C@]67[C@@H](O)C=CC(=O)[C@]57C)[C@@H]3CC[C@H]24)C1 (stereo partly specified) [WITHAPHYSALIN F],5.38,–,–,–
CO[C@]12CC=CC(=O)[C@]1(C)[C@H]1C[C@@]3(O)[C@@]4(C)[C@@H](CC[C@@]4(O)[C@H](C)[C@@H](O)[C@]34OC(=O)C(C)=C4C)[C@@H]1C[C@H]2O [JABOROSALACTONE 12],< 4.41,>4.2,–,–
